Apaf-1 act – activates human Apaf-1 apoptosome; O14727; Apaf-1 apoptosome caspase-3 activation, DEVD-Rh110 fluorescence; hits give low values; activity change, negative = activation, % at 20 µM; 330,000 compounds, 0.31% hits; AID 489031;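 active = activity change at or below -40% at 20 µM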
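System: Reconstituted apoptosome of Apaf-1, cytochrome c, caspase-9, procaspase-3 | Reagent: dATP, cytochrome c, and (Z-DEVD)2-Rh110 caspase-3 substrate | Times: 30 min compound preincubation and 50 min reaction, both room temperature | Detection: Caspase-3-released Rh110 fluorescence, 540 nm emission, 480 nm excitation | Measure: Caspase-3 activity via Apaf-1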
Rh110 act interf – interferes with Rh110 fluorescence, flagging false Apaf-1 activators | shares compounds with Apaf-1 act | Rh110 fluorescence interference, quenched caspase reaction, Ex480/Em540 | fluorescence interference (activity change), % at 20 µM, hits read low | 980 tested, under 10 active | AID 504616;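 active = mean activity change at or below -40% when tested at 20 µM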
Apaf-1 act conf – confirmation of human Apaf-1 activators. shares compounds with Apaf-1 act. reconstituted apoptosome caspase-3 activity, DEVD-Rh110 fluorescence; hits give low values. activity change, negative = activation, % at 20 µM. 980 compounds, 5% hits. AID 504617;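 active = mean activity change at or below -40%, meaning activation of 40% or more, at 20 µM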
Numbers without * were called inactive; x = no result shown. The list is a sample of the results.

SMILES | Apaf-1 act | Rh110 act interf | Apaf-1 act conf
CC[C@@H](C)[C@@H]1CN([C@@H](CN2CCC[C@H]2CN2C(N)=NC[C@@H]2Cc2ccccc2)C(C)C)C(=N)N1CCCC1CCCC1 | 63 | x | x
CCc1ccccc1N1CSC2=C(C#N)C(c3cc(OC)c(OC)cc3OC)CC(=O)N2C1 (configuration not stated) | 43 | x | x
COc1ccccc1NC(=O)Nc1ccc(C(=O)N2CCCCC2)cc1 | -80* | -1 | 13
CC(=O)[C@H]1CC[C@H]2[C@@H]3CCC4=CC(=O)CC[C@]4(C)[C@H]3CC[C@]12C | 19 | x | x
COC(=O)c1cc(S(=O)(=O)NCc2cccc(Br)c2)c[nH]1 | -53* | -1 | 6
CC(C)c1ccc(-n2nc3ccc(N)cc3n2)cc1 | 63 | x | x
COc1ccc2[nH]c3c(=O)n(/N=C/c4ccc(OC)c(CN5CCCC5)c4)c(C)nc3c2c1 | 43 | x | x
N#C/C(=N/Nc1ccccc1[N+](=O)[O-])C(N)=S | -40* | 10 | 4
CC(C)(C)OC(=O)NCCCCCNC(=O)c1nc[nH]c1C(=O)NCCCCCNC(=O)OC(C)(C)C | -50* | 8 | -2
O=C(COc1ccccc1[N+](=O)[O-])N/N=C/c1ccncc1 | -53* | 9 | 15
O=C1c2ccccc2C(=O)C12OC2c1cccc2ccccc12 (configuration not stated) | 94 | x | x
CC(C)(C)OC(=O)[C@H](CCCCN)NC(=O)c1[nH]cnc1C(=O)N[C@@H](Cc1ccccc1)C(=O)OCc1ccccc1 | 65 | x | x
CCCCCCSc1ccc(-c2nc3ccc(C)cn3c2NCc2ccccc2)cc1OC | 41 | x | x
O=C(NC(=S)Nc1ccc(CN2CCCCC2)cc1)c1cccc(OCc2ccccc2)c1 | 43 | x | x
COc1ccc(C2C(C(=O)c3ccco3)=C(O)C(=O)N2CCCn2ccnc2)c(OC)c1 (configuration not stated) | 57 | x | x
O=C1c2ccccc2N[C@@H]2C=CC[C@@H]2N1O | -56* | -9 | 9
C/C(=N\NC(=O)c1ccc(NS(=O)(=O)c2cccs2)cc1)c1ccc(Cl)cc1 | -46* | 1 | 14
CCN(CC)C(=O)CSc1nc2ccccc2c(=O)n1CC | -176* | 5 | 5
CCN1CCN(CCNC(=O)c2cn(C(C)c3ccccc3F)nn2)CC1 (configuration not stated) | -78* | 8 | 16
CN1/C(=C\C(=O)COC(=O)c2ccc([N+](=O)[O-])o2)C(C)(C)c2ccccc21 | 56 | x | x
CCOC(=O)c1nn(-c2ccccc2)c(=O)c2c(N)scc12 | 56 | x | x
O=C(c1ccccc1)N1CCCC(c2ccc(Cl)cc2)=N1 | -41* | 19 | 15
CCN1CCN(c2ccc(NC(=O)CCc3c(C)nc4c(-c5ccccc5)c(C)nn4c3C)cc2)CC1 | 48 | x | x
COC(=O)C1=C(C)NC(C)=C(C(=O)OC(C)C)C1c1cccc2nonc12 (configuration not stated) | -207* | 1 | 8
O=C(O)CC(NC(=O)c1sc2ccccc2c1Cl)c1ccc(OC2CCCC2)cc1 (configuration not stated) | 44 | x | x
SMILES | Apaf-1 act | Rh110 act interf | Apaf-1 act conf
N#Cc1c(/N=C/c2ccco2)sc2c1CCCCC2 | -169* | 1 | 22
O=C1/C(=C\c2ccc(-c3ccccc3[N+](=O)[O-])o2)C(c2ccccc2)=NN1c1ccccc1 | 44 | x | x
CCN1CCN(C2=C(NS(=O)(=O)c3ccccc3)C(=O)c3ccccc3C2=O)CC1 | 82 | x | x
Oc1ccc(C=Nc2cccc3ccccc23)c(O)c1 | 81 | x | x
Cc1ccc(C(=O)N2CCCN(c3nc4cc5c(cc4cc3C#N)OCO5)CC2)cc1 | 67 | x | x
O=C1C(N2CCOCC2)=C(n2nnc3ccccc32)C(=O)c2ccccc21 | 94 | x | x
C#CCOCCOCCOCCNc1nc(N2CCN(C(=O)CCCCCCCCCCNC(=O)[C@H]([C@@H](C)CC)n3cc(CCCCCN)nn3)CC2)nc(N2CCN(C(=O)CCCCCCCCCCNC(=O)[C@@H]([C@H](C)CC)n3cc(CCCCCN)nn3)CC2)n1 | 78 | x | x
CCC(=O)N(CC)C1=C(O)c2ccccc2C(=O)C1=O | 55 | x | x
N#C/C(=C/c1cn(-c2ccccc2)nc1-c1cccc(OCc2ccc(F)cc2)c1)C(=O)NCCCn1ccnc1 | 44 | x | x
Cc1cccc2sc(N(CCCN(C)C)C(=O)c3ccc(S(=O)(=O)N4CCc5ccccc5C4)cc3)nc12 | 63 | x | x
COCCCNC(=O)c1c(N)n(-c2cccc(S(N)(=O)=O)c2)c2nc3ccccc3nc12 | 43 | x | x
Oc1c(Br)cc(/C=N/NC(=S)NCc2ccco2)cc1Br | -329* | 0 | 14
Fc1ccc(CN2CCSCC2)cc1Br | -115* | -7 | 9
O=C(c1ccccc1)c1ccc2c(c1)OCCOCCOCCOCCO2 | -208* | 1 | 1
CC(C)C(=O)Nc1cccc(-c2cn3ccsc3n2)c1 | 67 | x | x
S=C(Nc1cccnc1)Nc1cccc2cnccc12 | 86 | x | x
Cc1ccc(-c2nc3n(n2)Cc2ccccc2-3)cc1 | -197* | 0 | 13
O=C(Nc1ccc(N2CCN(C(=O)c3ccccc3F)CC2)cc1)c1cncc(Br)c1 | -65* | 14 | 17
CCC[C@@H](CN1CCC[C@H]1CN1C(N)=NC[C@@H]1Cc1ccccc1)N1C[C@@H](Cc2ccccc2)N(CCc2ccc(Cl)c(Cl)c2)C1=N | 78 | x | x
CC(=O)c1ccc(NC(=O)c2cnsn2)cc1 | -410* | 5 | 12
N#Cc1c(NC(=O)c2ccc(Br)o2)n(-c2ccccc2)c2nc3ccccc3nc12 | 96 | x | x
CCc1ccc(Nc2n[n+](-c3ccccc3)c(-c3c(Cl)cccc3Cl)s2)cc1 | 44 | x | x
CCOc1ccc(/C=C2\SC(=S)N(CCCC(=O)NCCCN3CCOCC3)C2=O)cc1 | 42 | x | x
COc1cc2c(cc1OC)C1=C(C#N)CCC(=O)N1CC2 | 50 | x | x
COc1ccc(O)c(C(c2c(C)[nH][nH]c2=O)c2c(C)[nH][nH]c2=O)c1 | 67 | x | x
SMILES | Apaf-1 act | Rh110 act interf | Apaf-1 act conf
O=C1CC(N2CCN(C3CCc4ccccc4C3)CC2)C(=O)N1c1ccccc1 (configuration not stated) | -43* | 13 | 18
CN(CC(=O)Nc1ccc(Cl)cc1)C(=O)c1sccc1-c1ccccc1 | 46 | x | x
C#CCOCCOCCOCCNc1nc(N2CCN(C(=O)CCCCCCCCCCNC(=O)[C@@H](CCSC)n3cc(CCO)nn3)CC2)nc(N2CCN(C(=O)CCCCCCCCCCNC(=O)[C@H]([C@@H](C)CC)n3cc(CCCCCN)nn3)CC2)n1 | 51 | x | x
C#CCOCCOCCOCCNc1nc(N2CCOCC2)nc(N2CCN(C(=O)CCCCCCCCCCNC(=O)[C@H]([C@@H](C)CC)n3cc(CCCCN=C(N)N)nn3)CC2)n1 | 60 | x | x
CC/C(=N/Nc1ccccc1C)c1cnnc(SC)n1 | 41 | x | x
N=C1SC(c2ccccc2)C(=O)N1c1ncc(Cc2ccccc2Cl)s1 (configuration not stated) | -171* | -6 | 11
COc1ccc(-c2sc3ccccc3c2-c2ccc(OCCN(C)C)cc2)cc1 | 77 | x | x
CCc1ccccc1NC(=O)CCNS(=O)(=O)c1cc(Br)cnc1N | 49 | x | x
